The text below walks through data of publication PMC9804109 (Current Research in Pharmacology and Drug Discovery, 2022).

In data set [1] the test system is melanoma cells. Particulars: ref Le Gal et al., 2015; cited from earlier work.
In data set [2] the test system is V79 lung fibroblasts. Particulars: ref Grosicka-Maciąg et al., 2011; cited from earlier work.
For data set [3], the system named is LN-229 cells. The data set is described as follows: MitoSOX flow cytometry of mitochondrial ROS, LN-229. Format: cell-based, human. The settings on record: cytochrome c reductase inhibitor as control. In outline:
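Cells trypsinised, washed and suspended in HBSS at 1 × 10^6 cells/mL, then exposed to test compound (0.2 or 1 mM) in HBSS for 2 h. Stained with 5 μM MitoSOX for 20 min at 37 °C and read by flow cytometry in the red channel. Antimycin A served as the ROS-promoting control. Mean channel fluorescence ± SEM, n = 3; two-way ANOVA with Bonferroni post-test vs untreated.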

Data set [4] relates to trypsin. Particulars: previous HPLC conditions; ref Akhmadishina et al., 2018; cited from earlier work.

As to `CC(=O)N[C@@H](CS)C(=O)O` [N-acetylcysteine (NAC), N-acetylcysteine], the “elevation of GSH/GSSG ratio” value in data set [1] is given as ~3.8 times. In data set [2], the “increase of both GSH and GSSG levels” value was “up to 2 times”.

On to `Cc1c(C)c2c(c(C)c1O)CCC(C)(C(=O)O)O2` (centres unmarked) [Trolox], for which the “elevation of GSH/GSSG ratio” value in data set [1] is on record as “ca. 2.5 times”.

For the molecule `CCCCCC[C@H]1C(=O)O[C@H](C)[C@H](NC(=O)c2cccc(NC=O)c2O)C(=O)O[C@@H](C)[C@@H]1OC(=O)CC(C)C` [antimycin A], the “effect on mitochondrial ROS (MitoSOX)” value in data set [3] is listed as “lack of ROS-promoting effect”.

As for YRFK-NH2, the “half-time of cleavage by trypsin” value in data set [4] was 6 h.
